Data reported in PMC9110138 (Biomedicine & Pharmacotherapy, 2022).

Legend:
[1] = system: SARS-CoV-2 pseudoparticles; conditions: cited from earlier work
[2] = system: HSA; conditions: previous investigation; cited from earlier work
[3] = system: SARS-CoV-2; conditions: cited from earlier work; for effect on viral replication in Calu-3 cells: infected with SARS-CoV-2 at MOI 0.001 for 90 min
[4] = target: human recombinant CYP3A4 (Homo sapiens, UniProt P08684); conditions: microsomal and recombinant enzyme experiments; cited from earlier work
Chain of human recombinant CYP3A4 (P08684 whole entry): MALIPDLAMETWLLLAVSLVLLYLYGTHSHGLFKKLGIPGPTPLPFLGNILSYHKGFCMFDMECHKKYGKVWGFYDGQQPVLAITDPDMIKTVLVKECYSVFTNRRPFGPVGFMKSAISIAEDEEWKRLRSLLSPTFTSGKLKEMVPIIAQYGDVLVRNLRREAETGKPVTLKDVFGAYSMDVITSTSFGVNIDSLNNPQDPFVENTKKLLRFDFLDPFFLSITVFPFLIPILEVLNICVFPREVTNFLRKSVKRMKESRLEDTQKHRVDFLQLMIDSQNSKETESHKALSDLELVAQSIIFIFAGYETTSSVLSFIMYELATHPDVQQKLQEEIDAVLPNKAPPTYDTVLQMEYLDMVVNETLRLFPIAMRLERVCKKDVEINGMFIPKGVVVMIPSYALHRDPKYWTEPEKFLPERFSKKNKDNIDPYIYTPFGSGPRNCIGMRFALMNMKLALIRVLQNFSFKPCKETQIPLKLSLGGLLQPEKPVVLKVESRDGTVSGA

[5] = system: PHHs; conditions: up to 50 μM, 24 h cytotoxicity assays; cited from earlier work
[6] = system: human intestinal epithelial cells; conditions: up to 50 μM, 24 h cytotoxicity assays; cited from earlier work
[7] = canavanine, replacing arginine in P2 and P4; cited from earlier work
[8] = target: CYP2D6 (Homo sapiens, UniProt P10635); assay: Fluorometric CYP2D6 assay in human hepatic microsomes; assay type: in vitro ADME; conditions: MI-1851 50 µM; quinidine 3 µM
Chain of CYP2D6 (P10635 whole entry): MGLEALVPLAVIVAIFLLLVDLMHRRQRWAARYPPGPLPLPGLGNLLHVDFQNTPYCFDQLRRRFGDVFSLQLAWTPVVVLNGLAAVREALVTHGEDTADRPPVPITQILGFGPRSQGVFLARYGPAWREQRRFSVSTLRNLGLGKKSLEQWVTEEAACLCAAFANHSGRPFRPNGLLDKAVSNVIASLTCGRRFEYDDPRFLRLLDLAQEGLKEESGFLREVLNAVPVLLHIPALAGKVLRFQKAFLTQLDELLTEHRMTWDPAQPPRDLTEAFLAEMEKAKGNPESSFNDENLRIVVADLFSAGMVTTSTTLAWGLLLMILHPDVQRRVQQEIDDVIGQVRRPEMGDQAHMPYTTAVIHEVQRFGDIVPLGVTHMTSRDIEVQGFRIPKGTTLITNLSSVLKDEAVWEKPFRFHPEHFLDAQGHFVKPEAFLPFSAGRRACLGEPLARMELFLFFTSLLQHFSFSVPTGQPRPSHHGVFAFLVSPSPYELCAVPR
In short: (§1)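 Human hepatic microsomes were mixed with assay buffer and NADPH-generating system. They were preincubated 15 min at 37 °C with test compound (added solutions 0–250 µM), reference inhibitor or buffer-only background control. A fluorogenic substrate/NADP+ mixture followed, with final protein 10 µg/well. Fluorescence ex/em was 406/468 nm (CYP1A2), 415/502 nm (CYP2C9) and 390/468 nm (CYP2D6). Results are substrate RFU% as mean ± SEM, n = 3 or 4.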

[9] = target: CYP2C9 (Homo sapiens, UniProt P11712); assay: Fluorometric CYP2C9 assay in human hepatic microsomes; assay type: in vitro ADME; conditions: MI-1851 50 µM; tienilic acid 60 µM
Chain of CYP2C9 (P11712 whole entry): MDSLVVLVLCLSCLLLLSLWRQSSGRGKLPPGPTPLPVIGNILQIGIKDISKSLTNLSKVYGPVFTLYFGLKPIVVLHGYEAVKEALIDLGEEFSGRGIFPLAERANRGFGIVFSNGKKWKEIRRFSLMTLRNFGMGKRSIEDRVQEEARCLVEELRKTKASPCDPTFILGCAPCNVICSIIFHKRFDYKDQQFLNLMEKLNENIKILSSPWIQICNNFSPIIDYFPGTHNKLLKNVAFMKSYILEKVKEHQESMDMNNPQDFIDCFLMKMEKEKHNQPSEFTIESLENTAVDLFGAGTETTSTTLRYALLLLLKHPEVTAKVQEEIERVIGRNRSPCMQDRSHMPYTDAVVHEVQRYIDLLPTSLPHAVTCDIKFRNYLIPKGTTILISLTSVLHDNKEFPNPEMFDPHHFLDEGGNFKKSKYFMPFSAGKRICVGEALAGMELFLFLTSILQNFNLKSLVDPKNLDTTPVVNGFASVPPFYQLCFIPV
In short: as §1

[10] = target: T1, CYP1A2 (Homo sapiens, UniProt P05177); assay: Fluorometric CYP1A2 assay in human hepatic microsomes; assay type: in vitro ADME; conditions: MI-1851 50 µM; α-naphthoflavone 6 µM
T1 sequence (P05177 1-516): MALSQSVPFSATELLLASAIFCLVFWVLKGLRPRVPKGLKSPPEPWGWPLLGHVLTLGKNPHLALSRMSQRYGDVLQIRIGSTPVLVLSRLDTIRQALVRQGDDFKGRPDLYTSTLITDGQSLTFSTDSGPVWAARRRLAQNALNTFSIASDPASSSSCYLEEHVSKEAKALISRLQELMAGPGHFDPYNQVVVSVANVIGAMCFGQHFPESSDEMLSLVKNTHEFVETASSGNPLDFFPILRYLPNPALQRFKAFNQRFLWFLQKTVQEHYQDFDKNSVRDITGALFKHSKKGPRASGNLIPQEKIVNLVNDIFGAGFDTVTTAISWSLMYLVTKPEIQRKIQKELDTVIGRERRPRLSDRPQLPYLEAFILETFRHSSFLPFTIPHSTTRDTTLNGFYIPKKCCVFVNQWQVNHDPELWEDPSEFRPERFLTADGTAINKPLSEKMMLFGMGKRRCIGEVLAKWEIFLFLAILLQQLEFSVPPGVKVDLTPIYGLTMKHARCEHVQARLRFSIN
In short: as §1

[11] = target: T1, CYP1A2; assay: CYP1A2 luminescent P450-Glo assay in PHHs; assay type: cell-based; conditions: 2 h; MI-1851 10, 20, 50 and 100 µM; α-naphthoflavone 10 µM
In short: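 Cryopreserved primary human hepatocytes were thawed in recovery medium and plated for 6 h in medium with 5% FBS. They were then kept FBS-free on collagen-coated membrane inserts at 37 °C, 5% CO2. Cells were washed in serum-free medium and exposed 2 h to test compound (0–100 µM; freshly diluted from 10 mM DMSO stock). CYP1A2 was read by P450-Glo with luciferin 1A2. Groups were compared by one-way ANOVA/Tukey.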

Compound: CCOC(=O)[C@H]1O[C@@H]1C(=O)N[C@@H](CC(C)C)C(=O)NCCC(C)C [E64d]
- effect on infection with SARS-CoV-2 pseudoparticles [1]: could decrease infection

Compound: N=C(N)c1cccc(C[C@H](NS(=O)(=O)c2cccc(-c3ccc(Cl)cc3Cl)c2)C(=O)N2CCC(CCN)CC2)c1.O=C(O)C(F)(F)F.O=C(O)C(F)(F)F [MI-432]
- interactions with HSA [2]: no or only weak interactions
- effect on viral titers in human airway epithelial Calu-3 cells [3]: efficiently reduced
- effect on viral replication in Calu-3 cells [3]: inhibit viral replication
- inhibition of CYP3A4 [4]: potent inhibitors of CYP3A4 at the nanomolar or low micromolar range

Compound: COc1ccc(-c2cccc(S(=O)(=O)N[C@@H](Cc3cccc(C(=N)N)c3)C(=O)N3CCN(C(=O)NC4CCCCC4)CC3)c2)c(OC)c1 [MI-1900]
- interactions with HSA [2]: no or only weak interactions
- effect on viral titers in human airway epithelial Calu-3 cells [3]: efficiently reduced
- effect on viral replication in Calu-3 cells [3]: inhibit viral replication
- inhibition of CYP3A4 [4]: potent inhibitors of CYP3A4 at the nanomolar or low micromolar range
- damage to PHHs [5]: did not cause damage
- damage to human intestinal epithelial cells [6]: did not cause damage

Compound: N=C(N)NOCC[C@H](N)C(=O)O [canavanine]
- pKa [7]: 7.04

Compound: C=C[C@H]1C[N@@]2CC[C@H]1C[C@@H]2[C@@H](O)c1ccnc2ccc(OC)cc12 [quinidine]
- effect on human microsomal CYP2D6 activity [8]: significant inhibition

Compound: O=C(O)COc1ccc(C(=O)c2cccs2)c(Cl)c1Cl [tienilic acid]
- effect on human microsomal CYP2C9 activity [9]: significant inhibition

Compound: O=c1cc(-c2ccccc2)oc2c1ccc1ccccc12 [α-naphthoflavone]
- effect on human microsomal CYP1A2 activity [10]: significant inhibition
- effect on CYP1A2 activity in PHHs [11]: significant inhibitory effects

Compound: aprotinin
- effect on virus replication in vitro ([3]; 10 µM, 48 h post infection): decreased the virus replication
- effect on viral replication in Calu-3 cells [3]: inhibit viral replication
